Measurements from different studies.
Target: Serine/threonine-protein kinase NLK (NLK, Homo sapiens, UniProt Q9UBE8)
One construct used (Q9UBE8 1-527): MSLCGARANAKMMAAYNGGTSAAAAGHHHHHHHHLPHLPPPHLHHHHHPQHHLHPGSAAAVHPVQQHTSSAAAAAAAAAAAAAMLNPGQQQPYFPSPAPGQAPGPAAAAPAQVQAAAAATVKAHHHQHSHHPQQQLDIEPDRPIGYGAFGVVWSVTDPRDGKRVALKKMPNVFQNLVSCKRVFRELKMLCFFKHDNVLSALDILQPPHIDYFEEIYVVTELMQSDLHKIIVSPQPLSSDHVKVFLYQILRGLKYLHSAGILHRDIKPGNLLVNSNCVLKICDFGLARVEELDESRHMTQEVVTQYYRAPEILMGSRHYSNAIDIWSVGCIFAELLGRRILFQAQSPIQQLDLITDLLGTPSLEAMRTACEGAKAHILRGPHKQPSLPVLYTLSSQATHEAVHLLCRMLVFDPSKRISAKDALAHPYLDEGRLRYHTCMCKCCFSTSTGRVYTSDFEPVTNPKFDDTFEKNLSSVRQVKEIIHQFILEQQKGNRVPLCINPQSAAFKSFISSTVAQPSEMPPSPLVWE

SMILES	observed	method	concentration	remaining binding
CS(=O)(=O)NCC[C@H](NC(=O)c1cncc2c1cnn2-c1ccc(F)cc1)c1ccnc(S(C)(=O)=O)c1	cell-free assay	competition with immobilised ligand	1 µM	100%
C[C@@H](c1ccc(-n2cnc3c(N)ncnc32)cc1)N1CCc2nn(C)c(Cc3ccccc3)c2C1=O	binding	competition with immobilised ligand	0.1 µM	80%
CC1CCCN1c1nccc(-c2cnn3ncccc23)n1 (stereo not shown)	binding		1 µM	78%
FC(F)(F)Oc1cccc(-c2cnc3ccc(-c4ccncc4)nn23)c1	cell-free assay	competition with immobilised ligand	5 µM	85%
O=C(c1ccc(Nc2nccc(-c3cc4ccccc4s3)n2)cc1)N1CCC(N2CCCC2)CC1	binding	competition with immobilised ligand	1 µM	93%
CN(C)c1ncnc(-c2ccc3nc(Nc4cc(CN5CCN(C(=O)CC(F)(F)F)CC5)ccn4)[nH]c3c2)c1Cl	cell-free assay	competition with immobilised ligand	1 µM	88%
O=C(c1ccc(Nc2ncc(Cl)c(-c3cc4ccccc4s3)n2)cc1)N1CCC(N2CCCC2)CC1	binding	competition with immobilised ligand	1 µM	72%
Nc1ncc2c(n1)-c1c([nH]c3ccc(C#CC4CC4)cc13)CCCC2	binding	competition with immobilised ligand	1 µM	85%
COc1ccc2c(c1)O[C@@H](c1ccc(OC)c(OC)c1)C[C@H]2NC(=O)C1(c2ccc3c(c2)OC(F)(F)O3)CC1	cell-free assay	competition with immobilised ligand	1 µM	100%
CN(C)c1nccc(-c2cnn3ncccc23)n1	binding		1 µM	100%
O=C(NCCCN1CCOCC1)c1ccc(Nc2nccc(-c3cc4ccccc4s3)n2)cc1	binding	competition with immobilised ligand	1 µM	94%
c1cnn2ncc(-c3ccnc(N4CCC45COC5)n3)c2c1	binding		1 µM	87%
O=C(O)[C@@H]1[C@@H](Cn2nnc3ccccc3c2=O)CC[C@H]1C(=O)c1ccc(OCCC2CCOCC2)cc1	cell-free assay	competition with immobilised ligand	1 µM	86%
N[C@@H]1CCN(c2nccc(-c3cnn4ncccc34)n2)C1	binding		1 µM	100%
O=C(Nc1ccc(Oc2ccc(F)cc2)cc1)N1CCc2ncccc2[C@H]1c1ccc(F)cc1	cell-free assay	competition with immobilised ligand	1 µM	87%
Cc1cnn2ncc(-c3ccnc(N(C)C)n3)c2c1	binding		1 µM	100%
COc1cnc(Nc2cccc(S(N)(=O)=O)c2)nc1N1CCN(c2ccccc2)CC1	binding	competition with immobilised ligand	1 µM	96%
Cc1c(C(=O)O)cc(-c2ccc(C3CCNCC3)cc2)c2ccc(-c3ccc(C(F)(F)F)cc3)cc12	binding	competition with immobilised ligand	1 µM	100%
COc1ccnn2ncc(-c3ccnc(N(C)C)n3)c12	binding		1 µM	87%
COc1ncc2cc3ccccc3nc2c1C#N	binding	competition with immobilised ligand	5 µM	100%
O=C(NCC1CCOCC1)c1n[nH]cc1NC(=O)c1c(F)cccc1F	binding	competition with immobilised ligand	1 µM	85%
C[C@@H]1CCN(c2nccc(-c3cnn4ncccc34)n2)C1	binding		1 µM	70%
